Reference: ChEMBL document CHEMBL5104115, “Design, synthesis of novel triptolide-glucose conjugates targeting glucose Transporter-1 and their selective antitumor effect” (Eur J Med Chem, 2022)

How the values were obtained:
[1] = Cytotoxicity against human L02 cells incubated for 72 hrs by MTT assay; format: toxicity, cell-based
How it was run: (§1)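 Cells seeded at 4000/well, incubated overnight, then exposed to a range of concentrations, or DMSO vehicle, for 72 h. MTT (5 mg/mL solution) added for 4 h and formazan dissolved in DMSO. Absorbance read at 570 nm, and IC50 derived from the curves. Tumor lines were grown in RPMI 1640; HUVEC, HaCaT and LO2 were grown in DMEM, each with 10% FBS at 37 °C and 5% CO2.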

[2] = Cytotoxicity against HUVEC incubated for 72 hrs by MTT assay; format: toxicity, cell-based; conditions: human, HUVEC cells; how it was run: as §1
[3] = Cytotoxicity against human HaCaT cells incubated for 72 hrs by MTT assay; format: toxicity, cell-based; how it was run: as §1
NCI-H460 = test: Cytotoxicity against human NCI-H460 cells incubated for 72 hrs by MTT assay; format: functional, cell-based; conditions: NCI-H460, 72 h; how it was run: as §1
MDA-MB-231 = test: Cytotoxicity against human MDA-MB-231 cells incubated for 72 hrs by MTT assay; format: functional, cell-based; conditions: MDA-MB-231, 72 h; how it was run: as §1
[4] = Octanol-water partition coefficient, logD of the compound in PBS at pH 7.4 by liquid chromatography based mass spectrometric analysis; format: physicochemical
How it was run: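 Shake-flask method: 3.0 mg compound dissolved in PBS-saturated n-octanol and rotated 24 h at room temperature. The octanol phase was then mixed with octanol-saturated PBS, rotated another 24 h and centrifuged. Both phases quantified by LC-MS against a standard curve, and log P = log(C octanol/C water).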

NCI-H1975 [5] = test: Cytotoxicity against human NCI-H1975 cells incubated for 72 hrs by MTT assay; format: functional, cell-based; conditions: NCI-H1975, 72 h; how it was run: as §1
SW-620 = test: Cytotoxicity against human SW-620 cells incubated for 72 hrs by MTT assay; format: functional, cell-based; conditions: SW-620, 72 h; how it was run: as §1
HCT-116 = test: Cytotoxicity against human HCT-116 cells incubated for 72 hrs by MTT assay; format: functional, cell-based; conditions: HCT-116, 72 h; how it was run: as §1
HT-29 = test: Cytotoxicity against human HT-29 cells incubated for 72 hrs by MTT assay; format: functional, cell-based; conditions: HT-29, 72 h; how it was run: as §1
NCI-H1975 [6] = test: Antitumor activity against human NCI-H1975 cells xenografted in BALB/c nude mouse assessed as tumor growth inhibition at 15 mg/kg, ip, q3d for 2 weeks relative to control; conditions: NCI-H1975, 336 h, read-out: TGI

CC(C)[C@]12O[C@H]1[C@@H]1O[C@]13[C@]1(O[C@H]1C[C@H]1C4=C(CC[C@@]13C)C(=O)OC4)[C@@H]2OC(=O)CCC(=O)O[C@H]1[C@H](O)[C@@H](O)C(O)O[C@@H]1CO (stereo not given in full) showed an IC50 at 72 h [1] of 1800 nM, an IC50 at 72 h [2] of 2360 nM and an IC50 at 72 h [3] of 4750 nM. For the same compound, the IC50 (NCI-H460) was 3060 nM, the IC50 (MDA-MB-231) was 5610 nM and the logD [4] was -0.331. The IC50 (NCI-H1975 [5]) was 2510 nM, the IC50 (SW-620) was 11000 nM and the IC50 (HCT-116) was 4470 nM. It also gave an IC50 (HT-29) of 4080 nM.

Compound CC(C)[C@]12O[C@H]1[C@@H]1O[C@]13[C@]1(O[C@H]1C[C@H]1C4=C(CC[C@@]13C)C(=O)OC4)[C@@H]2OC(=O)CCC(=O)OC[C@H]1OC(O)[C@H](O)[C@@H](O)[C@@H]1O (stereo not given in full) has an IC50 at 72 h [1] of 1420 nM, an IC50 at 72 h [2] of 2020 nM and an IC50 at 72 h [3] of 3900 nM. It also gave an IC50 (NCI-H460) of 1070 nM, an IC50 (MDA-MB-231) of 6620 nM and an IC50 (NCI-H1975 [5]) of 1140 nM. It also gave an IC50 (SW-620) of 5200 nM, an IC50 (HCT-116) of 2280 nM and an IC50 (HT-29) of 4280 nM.

With CC(C)[C@]12O[C@H]1[C@@H]1O[C@]13[C@]1(O[C@H]1C[C@H]1C4=C(CC[C@@]13C)C(=O)OC4)[C@@H]2OC(=O)CCC(=O)O[C@H]1[C@H](O)[C@@H](CO)OC(O)[C@@H]1O (stereo not given in full) the IC50 at 72 h [1] was 1380 nM, the IC50 at 72 h [2] was 4930 nM and the IC50 at 72 h [3] was 4830 nM. For the same compound, the IC50 (NCI-H460) was 1630 nM, the IC50 (MDA-MB-231) was 2430 nM and the logD [4] was -0.772. For the same compound, the IC50 (NCI-H1975 [5]) was 2210 nM, the IC50 (SW-620) was 2550 nM and the IC50 (HCT-116) was 2710 nM. For the same compound, the IC50 (HT-29) was 5180 nM.

For CC(=O)O[C@H]1C(=O)[C@@]2(C)[C@H]([C@H](OC(=O)c3ccccc3)[C@]3(O)C[C@H](OC(=O)[C@H](O)[C@@H](NC(=O)c4ccccc4)c4ccccc4)C(C)=C1C3(C)C)[C@]1(OC(C)=O)CO[C@@H]1C[C@@H]2O [PACLITAXEL], the inhibition in vivo at 15 mg/kg (NCI-H1975 [6]) was 56.9%.
